Published values pooled from the literature.
Compare with care: the assays were run in different laboratories.
Read-out: cell growth or viability

COc1cc(Nc2nccc(-c3cnn4nc(OC)ccc34)n2)cc(C(F)(F)F)c1 — IC50 (DLD-1; ATP luminescence): 530 nM
CC(=O)O[C@H]1C(=O)[C@@]2(C)[C@H]([C@H](OC(=O)c3ccccc3)[C@]3(O)C[C@H](OC(=O)[C@H](O)[C@@H](NC(=O)c4ccccc4)c4ccccc4)C(C)=C1C3(C)C)[C@]1(OC(C)=O)CO[C@@H]1C[C@@H]2O — IC50 (BXPC-3; fluorescence; 72 h): 4 nM
COc1cc([C@@H]2c3cc4c(cc3[C@@H](O[C@@H]3O[C@@H]5CO[C@@H](C)O[C@H]5[C@H](O)[C@H]3O)[C@H]3COC(=O)[C@H]23)OCO4)cc(OC)c1O — IC50 (DLD-1; fluorescence; 48 h): 1300 nM
Cc1cnc(NC2CCOCC2)nc1-n1cnc(C(=O)NC(CN)c2cc(F)cc(Cl)c2)c1 (centres unmarked) — IC50 (U-2973; MTS): 300 nM
CCC[C@H](Nc1nc(-c2ccc(NC(=O)NCC)c(OC)c2)ncc1C)c1cccnc1 — IC50 (BXPC-3; fluorescence; 72 h): 37.1 nM
Cc1ccc2[nH]c(=O)c3cc(C(=O)NCCCN(C)Cc4ccccc4)sc3c2c1 — IC50 (BXPC-3; MTT; 24 h): 10100 nM
CCN1CCN(c2ccc(Nc3cc(N(C)C(=O)Nc4c(Cl)c(OC)cc(OC)c4Cl)ncn3)cc2)CC1 — IC50 (MFE-296; ATP luminescence; 96 h): 52.5 nM
CCN(CC)CCCC(C)Nc1cnc(C(=O)Nc2cc(F)cc3cccnc23)cn1 (centres unmarked) — IC50 (BXPC-3; MTT): 7300 nM
Cc1nc(Nc2ncc(C(=O)Nc3c(C)cccc3Cl)s2)cc(N2CCN(CCO)CC2)n1 — IC50 (BXPC-3; MTT): 46 nM
CC(C)n1ncnc1-c1cn2c(n1)-c1ccc(O[C@@H](C)C(N)=O)cc1OCC2 — IC50 (SW48; ATP luminescence; 96 h): 21 nM
CC(C)C[C@H](NC(=O)[C@H](Cc1ccccc1)NC(=O)c1cnccn1)B(O)O — IC50 (SK-N-FI; ATP luminescence): 13 nM
C=C(C)[C@@H]1CC[C@]2(C(=O)O)CC[C@]3(C)[C@H](CC[C@@H]4[C@@]5(C)CC[C@H](O)C(C)(C)[C@@H]5CC[C@]43C)[C@@H]12 — IC50 (DLD-1; 48 h): 20000 nM
CCN1C(=O)N(c2c(F)c(OC)cc(OC)c2F)Cc2cnc3[nH]c(CN4CCOCC4)cc3c21 — IC50 (MFE-296; ATP luminescence; 96 h): 56 nM
C[C@H](NC(=O)c1cccc2ccccc12)C(=O)Nc1ccccc1Oc1ccccc1 — IC50 (SK-N-FI): 3000 nM
